Laboratory results reported in ChEMBL document CHEMBL1142960, “Synthesis and structure-activity relationships for 2,4-dinitrobenzamide-5-mustards as prodrugs for the Escherichia coli nfsB nitroreductase in gene therapy” (J Med Chem, 2007).
Values after ≈ are worked out from the molar mass of the structure shown.

system: V79; experiment: Antiproliferative activity against chinese hamster wild-type V79 NTR-ve cells after 18 hrs; type: functional, cell-based; conditions: Cricetulus griseus, V79, 18 h

| SMILES | IC50 [µM] |
| --- | --- |
| O=C(O)CCNC(=O)c1cc(N(CCCl)CCCl)c([N+](=O)[O-])cc1[N+](=O)[O-] | 4890 |
| CS(=O)(=O)OCCN(CCOS(C)(=O)=O)c1cc(C(=O)NCC(O)CO)c([N+](=O)[O-])cc1[N+](=O)[O-] (stereo not drawn) | 237 |
| O=C(NOCCO)c1cc(N(CCCl)CCCl)c([N+](=O)[O-])cc1[N+](=O)[O-] | 750 |
| CS(=O)(=O)OCCN(CCBr)c1cc(C(=O)NO)c([N+](=O)[O-])cc1[N+](=O)[O-] | 97 |
| O=C(NCCCN1CCOCC1)c1cc(N(CCCl)CCCl)c([N+](=O)[O-])cc1[N+](=O)[O-] | 348 |

system: V79; experiment: Antiproliferative activity against chinese hamster V79 NTRpuro cells after 18 hrs; type: functional, cell-based; conditions: Cricetulus griseus, V79, 18 h

| SMILES | IC50 [µM] |
| --- | --- |
| O=C(O)CCNC(=O)c1cc(N(CCCl)CCCl)c([N+](=O)[O-])cc1[N+](=O)[O-] | 470 |
| CS(=O)(=O)OCCN(CCOS(C)(=O)=O)c1cc(C(=O)NCC(O)CO)c([N+](=O)[O-])cc1[N+](=O)[O-] (stereo not drawn) | 16 |
| O=C(NOCCO)c1cc(N(CCCl)CCCl)c([N+](=O)[O-])cc1[N+](=O)[O-] | 13 |
| CS(=O)(=O)OCCN(CCBr)c1cc(C(=O)NO)c([N+](=O)[O-])cc1[N+](=O)[O-] | 0.9 |
| O=C(NCCCN1CCOCC1)c1cc(N(CCCl)CCCl)c([N+](=O)[O-])cc1[N+](=O)[O-] | 105 |

system: V79; experiment: Selectivity ratio of IC50 for V79 NTR-ve cells to IC50 for V79 NTRpuro cells; type: functional, Cricetulus griseus; conditions: not given

| SMILES | Ratio IC50 |
| --- | --- |
| O=C(O)CCNC(=O)c1cc(N(CCCl)CCCl)c([N+](=O)[O-])cc1[N+](=O)[O-] | 9.5 |
| CS(=O)(=O)OCCN(CCOS(C)(=O)=O)c1cc(C(=O)NCC(O)CO)c([N+](=O)[O-])cc1[N+](=O)[O-] (stereo not drawn) | 13 |
| O=C(NOCCO)c1cc(N(CCCl)CCCl)c([N+](=O)[O-])cc1[N+](=O)[O-] | 76 |
| CS(=O)(=O)OCCN(CCBr)c1cc(C(=O)NO)c([N+](=O)[O-])cc1[N+](=O)[O-] | 112 |
| O=C(NCCCN1CCOCC1)c1cc(N(CCCl)CCCl)c([N+](=O)[O-])cc1[N+](=O)[O-] | 3.4 |

system: EMT6; experiment: Antiproliferative activity against mouse wild type EMT6 NTR-ve cells after 18 hrs; type: functional, cell-based; conditions: EMT6, 18 h

| SMILES | IC50 [µM] |
| --- | --- |
| O=C(O)CCNC(=O)c1cc(N(CCCl)CCCl)c([N+](=O)[O-])cc1[N+](=O)[O-] | 4630 |
| CS(=O)(=O)OCCN(CCOS(C)(=O)=O)c1cc(C(=O)NCC(O)CO)c([N+](=O)[O-])cc1[N+](=O)[O-] (stereo not drawn) | 251 |
| O=C(NOCCO)c1cc(N(CCCl)CCCl)c([N+](=O)[O-])cc1[N+](=O)[O-] | 560 |
| CS(=O)(=O)OCCN(CCBr)c1cc(C(=O)NO)c([N+](=O)[O-])cc1[N+](=O)[O-] | 63 |
| O=C(NCCCN1CCOCC1)c1cc(N(CCCl)CCCl)c([N+](=O)[O-])cc1[N+](=O)[O-] | 199 |

system: EMT6; experiment: Antiproliferative activity against mouse EMT6 NTRpuro cells after 18 hrs; type: functional, cell-based; conditions: EMT6, 18 h

| SMILES | IC50 [µM] |
| --- | --- |
| O=C(O)CCNC(=O)c1cc(N(CCCl)CCCl)c([N+](=O)[O-])cc1[N+](=O)[O-] | 424 |
| CS(=O)(=O)OCCN(CCOS(C)(=O)=O)c1cc(C(=O)NCC(O)CO)c([N+](=O)[O-])cc1[N+](=O)[O-] (stereo not drawn) | 8 |
| O=C(NOCCO)c1cc(N(CCCl)CCCl)c([N+](=O)[O-])cc1[N+](=O)[O-] | 6.6 |
| CS(=O)(=O)OCCN(CCBr)c1cc(C(=O)NO)c([N+](=O)[O-])cc1[N+](=O)[O-] | 0.41 |
| O=C(NCCCN1CCOCC1)c1cc(N(CCCl)CCCl)c([N+](=O)[O-])cc1[N+](=O)[O-] | 24 |

system: EMT6; experiment: Selectivity ratio of IC50 for EMT6 NTR-ve cells to IC50 forEMT6 NTRpuro cells; type: functional, Mus musculus; conditions: not given

| SMILES | Ratio IC50 |
| --- | --- |
| O=C(O)CCNC(=O)c1cc(N(CCCl)CCCl)c([N+](=O)[O-])cc1[N+](=O)[O-] | 13 |
| CS(=O)(=O)OCCN(CCOS(C)(=O)=O)c1cc(C(=O)NCC(O)CO)c([N+](=O)[O-])cc1[N+](=O)[O-] (stereo not drawn) | 31 |
| O=C(NOCCO)c1cc(N(CCCl)CCCl)c([N+](=O)[O-])cc1[N+](=O)[O-] | 85 |
| CS(=O)(=O)OCCN(CCBr)c1cc(C(=O)NO)c([N+](=O)[O-])cc1[N+](=O)[O-] | 156 |
| O=C(NCCCN1CCOCC1)c1cc(N(CCCl)CCCl)c([N+](=O)[O-])cc1[N+](=O)[O-] | 8 |

system: WiDr; experiment: Antiproliferative activity against human wild type WiDr NTR-ve cells after 18 hrs; type: functional, cell-based; conditions: not given

| SMILES | IC50 [µM] |
| --- | --- |
| O=C(O)CCNC(=O)c1cc(N(CCCl)CCCl)c([N+](=O)[O-])cc1[N+](=O)[O-] | 6390 |
| CS(=O)(=O)OCCN(CCOS(C)(=O)=O)c1cc(C(=O)NCC(O)CO)c([N+](=O)[O-])cc1[N+](=O)[O-] (stereo not drawn) | 347 |
| O=C(NOCCO)c1cc(N(CCCl)CCCl)c([N+](=O)[O-])cc1[N+](=O)[O-] | 895 |
| CS(=O)(=O)OCCN(CCBr)c1cc(C(=O)NO)c([N+](=O)[O-])cc1[N+](=O)[O-] | 113 |
| O=C(NCCCN1CCOCC1)c1cc(N(CCCl)CCCl)c([N+](=O)[O-])cc1[N+](=O)[O-] | 163 |

system: WiDr; experiment: Antiproliferative activity against human WiDr NTRneo cells after 18 hrs; type: functional, cell-based; conditions: not given

| SMILES | IC50 [µM] |
| --- | --- |
| O=C(O)CCNC(=O)c1cc(N(CCCl)CCCl)c([N+](=O)[O-])cc1[N+](=O)[O-] | 1810 |
| CS(=O)(=O)OCCN(CCOS(C)(=O)=O)c1cc(C(=O)NCC(O)CO)c([N+](=O)[O-])cc1[N+](=O)[O-] (stereo not drawn) | 23 |
| O=C(NOCCO)c1cc(N(CCCl)CCCl)c([N+](=O)[O-])cc1[N+](=O)[O-] | 25 |
| CS(=O)(=O)OCCN(CCBr)c1cc(C(=O)NO)c([N+](=O)[O-])cc1[N+](=O)[O-] | 1.16 |
| O=C(NCCCN1CCOCC1)c1cc(N(CCCl)CCCl)c([N+](=O)[O-])cc1[N+](=O)[O-] | 90 |

system: WiDr; experiment: Selectivity ratio of IC50 for WiDr NTR-ve cells to IC50 for WiDr NTRneo cells; type: functional, Homo sapiens; conditions: not given

| SMILES | Ratio IC50 |
| --- | --- |
| O=C(O)CCNC(=O)c1cc(N(CCCl)CCCl)c([N+](=O)[O-])cc1[N+](=O)[O-] | 3.5 |
| CS(=O)(=O)OCCN(CCOS(C)(=O)=O)c1cc(C(=O)NCC(O)CO)c([N+](=O)[O-])cc1[N+](=O)[O-] (stereo not drawn) | 17 |
| O=C(NOCCO)c1cc(N(CCCl)CCCl)c([N+](=O)[O-])cc1[N+](=O)[O-] | 39 |
| CS(=O)(=O)OCCN(CCBr)c1cc(C(=O)NO)c([N+](=O)[O-])cc1[N+](=O)[O-] | 100 |
| O=C(NCCCN1CCOCC1)c1cc(N(CCCl)CCCl)c([N+](=O)[O-])cc1[N+](=O)[O-] | 1.9 |

system: not listed separately; experiment: Antiproliferative activity against human wild type Skov3 NTR-ve cells after 18 hrs; type: functional, cell-based; conditions: not given

| SMILES | IC50 [µM] |
| --- | --- |
| O=C(O)CCNC(=O)c1cc(N(CCCl)CCCl)c([N+](=O)[O-])cc1[N+](=O)[O-] | 5720 |
| CS(=O)(=O)OCCN(CCOS(C)(=O)=O)c1cc(C(=O)NCC(O)CO)c([N+](=O)[O-])cc1[N+](=O)[O-] (stereo not drawn) | 379 |
| O=C(NOCCO)c1cc(N(CCCl)CCCl)c([N+](=O)[O-])cc1[N+](=O)[O-] | > 1190 |
| CS(=O)(=O)OCCN(CCBr)c1cc(C(=O)NO)c([N+](=O)[O-])cc1[N+](=O)[O-] | 146 |
| O=C(NCCCN1CCOCC1)c1cc(N(CCCl)CCCl)c([N+](=O)[O-])cc1[N+](=O)[O-] | 692 |

system: not listed separately; experiment: Antiproliferative activity against human Skov3 NTRneo cells after 18 hrs; type: functional, cell-based; conditions: SK-OV-3, 18 h

| SMILES | IC50 [µM] |
| --- | --- |
| O=C(O)CCNC(=O)c1cc(N(CCCl)CCCl)c([N+](=O)[O-])cc1[N+](=O)[O-] | 643 |
| CS(=O)(=O)OCCN(CCOS(C)(=O)=O)c1cc(C(=O)NCC(O)CO)c([N+](=O)[O-])cc1[N+](=O)[O-] (stereo not drawn) | 10 |
| O=C(NOCCO)c1cc(N(CCCl)CCCl)c([N+](=O)[O-])cc1[N+](=O)[O-] | 11 |
| CS(=O)(=O)OCCN(CCBr)c1cc(C(=O)NO)c([N+](=O)[O-])cc1[N+](=O)[O-] | 1.44 |
| O=C(NCCCN1CCOCC1)c1cc(N(CCCl)CCCl)c([N+](=O)[O-])cc1[N+](=O)[O-] | 55 |

system: not listed separately; experiment: Selectivity ratio of IC50 for Skov3 NTR-ve cells to IC50 for Skov3 NTRneo cells; type: functional, Homo sapiens; conditions: not given

| SMILES | Ratio IC50 |
| --- | --- |
| O=C(O)CCNC(=O)c1cc(N(CCCl)CCCl)c([N+](=O)[O-])cc1[N+](=O)[O-] | 11 |
| CS(=O)(=O)OCCN(CCOS(C)(=O)=O)c1cc(C(=O)NCC(O)CO)c([N+](=O)[O-])cc1[N+](=O)[O-] (stereo not drawn) | 43 |
| O=C(NOCCO)c1cc(N(CCCl)CCCl)c([N+](=O)[O-])cc1[N+](=O)[O-] | >90 |
| CS(=O)(=O)OCCN(CCBr)c1cc(C(=O)NO)c([N+](=O)[O-])cc1[N+](=O)[O-] | 115 |
| O=C(NCCCN1CCOCC1)c1cc(N(CCCl)CCCl)c([N+](=O)[O-])cc1[N+](=O)[O-] | 14 |

system: not listed separately; experiment: Solubility in alpha MEM; type: physicochemical; conditions: not given
Procedure, shortened: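 Solubility (mM) in α-MEM with 5% fetal calf serum at ambient temperature, measured by HPLC.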

| SMILES | solubility [mM] |
| --- | --- |
| CS(=O)(=O)OCCN(CCOS(C)(=O)=O)c1cc(C(=O)NCC(O)CO)c([N+](=O)[O-])cc1[N+](=O)[O-] (stereo not drawn) | 9 (≈ 4900 µg/mL) |
| O=C(NOCCO)c1cc(N(CCCl)CCCl)c([N+](=O)[O-])cc1[N+](=O)[O-] | 2.1 (≈ 864 µg/mL) |
| CS(=O)(=O)OCCN(CCBr)c1cc(C(=O)NO)c([N+](=O)[O-])cc1[N+](=O)[O-] | 1.5 (≈ 707 µg/mL) |
| O=C(NCCCN1CCOCC1)c1cc(N(CCCl)CCCl)c([N+](=O)[O-])cc1[N+](=O)[O-] | 22 (≈ 10500 µg/mL) |

system: not listed separately; experiment: Stability in alpha MEM at 37 degC after 24 hrs; type: physicochemical; conditions: read-out: Stability
Procedure, shortened: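 Percent parent compound remaining, by HPLC, after holding in α-MEM with 5% fetal calf serum at 37 °C for 24 h.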

| SMILES | remaining at 24 h [%] |
| --- | --- |
| CS(=O)(=O)OCCN(CCOS(C)(=O)=O)c1cc(C(=O)NCC(O)CO)c([N+](=O)[O-])cc1[N+](=O)[O-] (stereo not drawn) | 54 |
| O=C(NOCCO)c1cc(N(CCCl)CCCl)c([N+](=O)[O-])cc1[N+](=O)[O-] | 100 |
| CS(=O)(=O)OCCN(CCBr)c1cc(C(=O)NO)c([N+](=O)[O-])cc1[N+](=O)[O-] | 48 |
| O=C(NCCCN1CCOCC1)c1cc(N(CCCl)CCCl)c([N+](=O)[O-])cc1[N+](=O)[O-] | 96 |
